The values that follow come from ChEMBL document CHEMBL1147831, “Kinesin spindle protein (KSP) inhibitors. Part 4: Structure-based design of 5-alkylamino-3,5-diaryl-4,5-dihydropyrazoles as potent, water-soluble inhibitors of the mitotic kinesin KSP” (Bioorg Med Chem Lett, 2006).

Values after ≈ are worked out from the molar mass of the structure shown.

Data set [1] has as its target T1, Kinesin-like protein KIF11 (Homo sapiens, UniProt P52732).
T1 sequence (P52732 whole entry): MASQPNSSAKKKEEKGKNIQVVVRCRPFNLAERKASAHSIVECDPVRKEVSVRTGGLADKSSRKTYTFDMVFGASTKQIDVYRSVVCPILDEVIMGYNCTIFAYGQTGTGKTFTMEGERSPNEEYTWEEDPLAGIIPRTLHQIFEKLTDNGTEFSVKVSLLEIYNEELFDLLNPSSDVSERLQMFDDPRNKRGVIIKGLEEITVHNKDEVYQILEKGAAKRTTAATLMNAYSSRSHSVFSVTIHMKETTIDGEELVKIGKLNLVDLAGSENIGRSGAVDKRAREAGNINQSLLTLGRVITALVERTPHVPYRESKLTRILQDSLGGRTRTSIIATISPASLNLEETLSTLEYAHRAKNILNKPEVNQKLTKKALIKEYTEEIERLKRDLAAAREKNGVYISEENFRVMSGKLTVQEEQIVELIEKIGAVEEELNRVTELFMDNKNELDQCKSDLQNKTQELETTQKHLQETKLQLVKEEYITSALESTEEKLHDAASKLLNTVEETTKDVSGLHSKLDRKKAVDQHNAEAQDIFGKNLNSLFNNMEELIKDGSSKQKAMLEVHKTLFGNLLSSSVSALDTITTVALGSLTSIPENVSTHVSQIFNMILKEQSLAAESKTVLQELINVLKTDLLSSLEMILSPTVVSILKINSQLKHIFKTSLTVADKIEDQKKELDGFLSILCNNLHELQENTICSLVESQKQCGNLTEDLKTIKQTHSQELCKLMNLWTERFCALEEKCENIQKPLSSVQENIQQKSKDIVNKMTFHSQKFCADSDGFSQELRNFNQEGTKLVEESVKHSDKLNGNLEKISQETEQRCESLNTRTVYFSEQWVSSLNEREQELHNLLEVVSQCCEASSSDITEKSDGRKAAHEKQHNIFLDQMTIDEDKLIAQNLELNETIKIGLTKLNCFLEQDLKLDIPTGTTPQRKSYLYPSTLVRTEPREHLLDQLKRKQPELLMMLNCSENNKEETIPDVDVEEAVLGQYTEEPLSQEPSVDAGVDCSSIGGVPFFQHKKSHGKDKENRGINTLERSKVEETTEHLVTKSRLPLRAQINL
Put plainly: Inhibition of KSP by ATPase assay.

In data set [2] the test system is A2780. Put plainly: Mitotic arrest in human A2780 cells. Format: functional, cell-based.
Data set [3] in a line: Partition coefficient, log P of the compound. To be noted: octanol/water. It is filed as physicochemical.
Data set [4] can be described thus: Solubility in citrate at pH 6.5. Format: physicochemical. An outline of the steps: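 Crystalline solid; solubility determined in pH 6.5 citrate buffer.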
Data set [5] is described as follows: Clearance in mongrel dog at 0.25 mg/kg, iv. On the set-up: dose 0.25 mg/kg, route intravenous. To be noted: in vivo. Format: ADME, organism-based, Canis lupus familiaris. The essentials:
(§1)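 Single iv dose of 0.25 mpk given to two mongrel dogs, one male and one female.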

The nature of data set [6]: Half life in mongrel dog at 0.25 mg/kg, iv. Format: ADME, organism-based, Canis lupus familiaris. Also on record: dose 0.25 mg/kg, route intravenous. To be noted: in vivo. An outline of the steps: as §1
The nature of data set [7]: Volume of distribution in mongrel dog at 0.25 mg/kg, iv. Format: ADME, organism-based, Canis lupus familiaris. On the set-up: dose 0.25 mg/kg, route intravenous. To be noted: in vivo, read-out: Vdss. The essentials:
as §1

Data set [8] concerns the target Voltage-gated inwardly rectifying potassium channel KCNH2 (Homo sapiens, UniProt Q12809). Briefly: Inhibition of hERG expressed in HEK cells by radioligand binding assay. It is filed as toxicity, cell-based, HEK293. A general note: Block of hERG is tested as a sign of cardiac risk.
Data set [9] in a line: Solubility in citrate at pH 4.0. It is filed as physicochemical. An outline of the steps: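 Solubility of crystalline solid determined in citrate buffer at pH 4.0.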
The nature of data set [10]: Aqueous solubility at pH 10.3. Format: physicochemical. The note with it: aqueous medium. An outline of the steps: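 Solubility of crystalline material measured in water; final pH of the solution was 10.3.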

Voltage-gated inwardly rectifying potassium channel KCNH2, sequence (Q12809 whole entry): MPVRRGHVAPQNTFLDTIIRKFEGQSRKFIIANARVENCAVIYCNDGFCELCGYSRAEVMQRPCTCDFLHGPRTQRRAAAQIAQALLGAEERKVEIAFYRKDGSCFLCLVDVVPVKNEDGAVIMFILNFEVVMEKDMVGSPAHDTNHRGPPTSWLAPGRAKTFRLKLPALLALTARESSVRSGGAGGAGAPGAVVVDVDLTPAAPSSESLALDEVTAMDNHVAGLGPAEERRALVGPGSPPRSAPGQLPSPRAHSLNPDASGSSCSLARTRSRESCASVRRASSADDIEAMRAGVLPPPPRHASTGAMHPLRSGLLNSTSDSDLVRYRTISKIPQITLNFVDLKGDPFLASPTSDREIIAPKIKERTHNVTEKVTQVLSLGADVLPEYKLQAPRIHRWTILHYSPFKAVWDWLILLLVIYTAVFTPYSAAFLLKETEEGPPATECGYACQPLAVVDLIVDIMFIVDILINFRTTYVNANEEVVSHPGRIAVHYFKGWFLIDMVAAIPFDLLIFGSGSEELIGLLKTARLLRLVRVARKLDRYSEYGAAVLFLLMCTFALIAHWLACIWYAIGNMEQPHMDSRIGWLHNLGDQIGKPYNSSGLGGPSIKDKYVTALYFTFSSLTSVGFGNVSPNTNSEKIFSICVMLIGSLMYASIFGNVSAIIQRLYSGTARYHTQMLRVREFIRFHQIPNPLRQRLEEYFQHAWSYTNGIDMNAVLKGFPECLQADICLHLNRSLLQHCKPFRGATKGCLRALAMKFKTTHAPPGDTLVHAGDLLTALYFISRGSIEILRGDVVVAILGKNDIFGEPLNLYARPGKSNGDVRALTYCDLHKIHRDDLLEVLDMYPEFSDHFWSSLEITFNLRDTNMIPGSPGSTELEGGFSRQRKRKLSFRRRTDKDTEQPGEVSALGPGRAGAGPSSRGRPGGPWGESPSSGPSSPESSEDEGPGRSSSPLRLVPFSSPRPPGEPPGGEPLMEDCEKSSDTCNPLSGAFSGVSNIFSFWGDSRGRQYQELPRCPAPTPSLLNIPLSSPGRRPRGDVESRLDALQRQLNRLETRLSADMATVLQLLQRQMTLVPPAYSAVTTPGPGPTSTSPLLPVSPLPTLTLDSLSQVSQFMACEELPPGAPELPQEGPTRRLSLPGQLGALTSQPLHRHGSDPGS

With `CC(=O)N1N=C(c2cc(F)ccc2F)C[C@H]1c1cccc(O)c1`, in [1], the IC50 (as a rule, the midpoint of a concentration-inhibition curve) was determined as 24.7 nM. Also, the EC50 (as a rule, the concentration giving half of the maximal effect) in [2] is 24.8 nM. In addition, the log partition coefficient (logP) (commonly a log measure of how a compound divides between an organic and an aqueous phase) in [3] turned out to be 3.1. Also, in data set [4], the solubility (usually the concentration that dissolves in the medium under given conditions) was 29 µg/mL (≈ 0.0917 mM). The clearance (as a rule, the rate of elimination divided by the concentration) in data set [5] is 22.1 mL/min/kg. In addition, the half-life (usually the time in which the quantity being followed falls by half) in [6] is 60 min. The Vd in data set [7] is 1.6 L/kg. For the molecule `CNC(=O)N1N=C(c2cc(F)ccc2F)CC1(C)c1ccccc1` (stereo unspecified), half-maximal inhibition in data set [1] (IC50) was put at 284 nM. The same measure, in the same setting: with `CNC(=O)N1N=C(c2cc(F)ccc2F)CC1(CO)c1ccccc1` (stereo unspecified) the figure was 903 nM; with `CCNC(=O)N1N=C(c2cc(F)ccc2F)CC1(CCN)c1ccccc1` (stereo unspecified), 390 nM; with `CCNC(=O)N1N=C(c2cc(F)ccc2F)CC1(CCCCN)c1ccccc1` (stereo unspecified), 67 nM. `CCNC(=O)N1N=C(c2cc(F)ccc2F)CC1(CCCCNCc1ccccc1)c1ccccc1` (stereo unspecified) showed an IC50 in data set [1] of 100 nM.

In data set [1], `CCNC(=O)N1N=C(c2cc(F)ccc2F)CC1(CCCCNC(=O)c1ccccc1)c1ccccc1` (stereo unspecified) returned an IC50 of 892 nM. On the same count and under the same terms, then `CCNC(=O)N1N=C(c2cc(F)ccc2F)CC1(CCCCNC(=O)c1cnc[nH]1)c1ccccc1` (stereo unspecified), with 686 nM.

Regarding `CN(C)C(=O)N1N=C(c2cc(F)ccc2F)CC1(CCCN)c1ccccc1` (stereo unspecified), the IC50 in data set [1] worked out at 8 nM. The same measure, in the same setting: with `CCNC(=O)N1N=C(c2cc(F)ccc2F)CC1(CCCCNC(=O)c1ncc[nH]1)c1ccccc1` (stereo unspecified) the figure was 552 nM; with `NCCCC1(c2ccccc2)CC(c2cc(F)ccc2F)=NN1C(=O)N1CCC1` (stereo unspecified), 55 nM; with `CCNC(=O)N1N=C(c2cc(F)ccc2F)CC1(CCCCN(C)C)c1ccccc1` (stereo unspecified), 103 nM. The molecule `NCCCC1(c2ccccc2)CC(c2cc(F)ccc2F)=NN1C(=O)N1CCOCC1` (stereo unspecified) returned an IC50 in data set [1] of 122 nM. Take `CN(C)C(=O)N1N=C(c2cc(F)ccc2F)C[C@@]1(CCCN)c1ccccc1`: the IC50 in data set [8] stood at 19.3 µM; in [1] it was 1.9 nM. The molecule also returned a 50% effective concentration (EC50) in [2] of 5.2 nM. Also, in data set [3], the logP was 1.2. For the same molecule, the solubility in [9] was > 12 mg/mL; in data set [10], 1700 µg/mL (≈ 4.4 mM). The clearance in data set [5] stood at 14.5 mL/min/kg. In addition, in data set [6], the half-life is 882 min. Besides, the Vd in [7] was 14 L/kg. `CCNC(=O)N1N=C(c2cc(F)ccc2F)CC1(CCCC[N+](C)(C)[O-])c1ccccc1` (stereo unspecified): in data set [1], the 50% inhibitory concentration (IC50) worked out at 585 nM. On the same count and under the same terms, then `CCNC(=O)N1N=C(c2cc(F)ccc2F)CC1(CCCCN1CC2C=CC1C2)c1ccccc1` (stereo unspecified), with 119 nM.

Turning to `NCCCC1(c2ccccc2)CC(c2cc(F)ccc2F)=NN1C(=O)N1CCCCC1` (stereo unspecified), in data set [1], the half-maximal inhibitory concentration (IC50) came out at 85 nM.

In turn, `CCNC(=O)N1N=C(c2cc(F)ccc2F)CC1(CCO)c1ccccc1` (stereo unspecified) registered an IC50 in data set [1] of 606 nM. Regarding `NCCCC1(c2ccccc2)CC(c2cc(F)ccc2F)=NN1C(=O)N1CCCC1` (stereo unspecified), in [1], it took 26 nM to reach half-maximal inhibition (IC50). In the case of `CCNC(=O)N1N=C(c2cc(F)ccc2F)CC1(CCCCO)c1ccccc1` (stereo unspecified), in data set [1], the IC50 turned out to be 697 nM. In data set [1], `CCNC(=O)N1N=C(c2cc(F)ccc2F)CC1(CCCO)c1ccccc1` (stereo unspecified) displayed an IC50 of 745 nM. For `CCNC(=O)N1N=C(c2cc(F)ccc2F)CC1(CCCCNC(=O)c1ccccn1)c1ccccc1` (stereo unspecified), 391 nM corresponded to half-maximal inhibition in data set [1] (IC50).
